Among the data in ChEMBL document CHEMBL4266025, “Stereoselective Synthesis of the Isomers of Notoincisol A: Assigment of the Absolute Configuration of this Natural Product and Biological Evaluation” (J Nat Prod, 2018) are fold change (FC) and Activity values, retold here.

Active and inactive are the calls of the source. The calls are words filed in the database; no cut-off is given here.

The target in data set [1] is GABA-A receptor; alpha-1/beta-2/gamma-2 (Homo sapiens) (UniProt P14867+P47870+P18507). Description: Positive allosteric modulation of GABAA receptor alpha1beta2gamma2 (unknown origin) expressed in Xenopus laevis oocytes assessed as GABA-stimulated current amplitude at 1 to 10 uM incubated for 120 secs by electrophysiological method relative to control. Type of data set: cell-based. The procedure, abridged:
(§1)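 Two-electrode voltage clamp on Xenopus oocytes injected with subunit mRNA mixtures (α1β3 or α1β2γ2). Compounds at 1 and 10 μM, diluted into measurement buffer, co-applied with GABA at EC3-5, EC20, EC50 and EC80. Result taken as enhancement of the GABA-elicited current.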

The target of data set [2] is T1, Peroxisome proliferator-activated receptor gamma (Homo sapiens) (UniProt P37231).
T1 sequence (whole entry): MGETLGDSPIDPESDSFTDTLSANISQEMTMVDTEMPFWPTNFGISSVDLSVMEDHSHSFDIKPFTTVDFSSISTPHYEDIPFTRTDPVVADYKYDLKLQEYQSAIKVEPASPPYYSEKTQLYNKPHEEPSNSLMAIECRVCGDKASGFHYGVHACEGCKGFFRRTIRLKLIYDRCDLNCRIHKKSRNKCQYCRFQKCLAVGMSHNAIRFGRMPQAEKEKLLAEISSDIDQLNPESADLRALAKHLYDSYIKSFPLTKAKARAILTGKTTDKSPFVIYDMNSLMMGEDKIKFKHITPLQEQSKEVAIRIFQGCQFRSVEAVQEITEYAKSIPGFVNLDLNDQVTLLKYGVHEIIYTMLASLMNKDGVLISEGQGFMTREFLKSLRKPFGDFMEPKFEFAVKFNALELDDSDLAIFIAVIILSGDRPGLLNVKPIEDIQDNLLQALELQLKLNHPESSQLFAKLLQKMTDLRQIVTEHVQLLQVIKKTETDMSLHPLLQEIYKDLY
Description: Transactivation of human full length PPARgamma expressed in HEK293 cells up to 3 uM after 18 hrs by luciferase reporter gene based luminescence assay. The class given is cell-based. The procedure, abridged:
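HEK293 cells transfected for 6 h with full-length human PPARγ, a PPRE-firefly luciferase reporter and pEGFP-N1 (internal control). Cells reseeded in serum-free DMEM, dosed at 0.1–30 μM in DMSO and incubated 18 h. Luciferase/EGFP ratio expressed as fold induction over 0.1% DMSO; pioglitazone 5 μM as positive control. EC50 from a variable-slope sigmoidal fit.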

The test system of data set [3] is Oocyte. As to the kind of experiment: Induction of current amplitude in Xenopus laevis oocytes after […] by electrophysiological method. The class given is functional, cell-based.
The target in data set [4] is GABA-A receptor alpha-1/beta-3 (Homo sapiens) (UniProt P14867+P28472). Description: Positive allosteric modulation of GABAA receptor alpha1beta3 (unknown origin) expressed in Xenopus laevis oocytes assessed as GABA-stimulated current amplitude at 1 to 10 uM up to 120 secs by electrophysiological method. The class given is cell-based. The procedure, abridged: as §1
The test system of data set [5] is HEK293. As to the kind of experiment: Cytotoxicity against HEK293 cells assessed as decrease in cell viability at 10 uM after 24 hrs by resazurin based assay. The note with it: human, hek293, 24 h. The procedure, abridged: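 HEK293 cells seeded at 4 × 10^4 cells/well, grown overnight, then exposed to compound at 0.3, 1, 3, 10 and 30 μM for 24 h. Resazurin (10 μg/mL in PBS) added for 4 h at 37 °C. Resorufin fluorescence read at 535 nm excitation/590 nm emission as the viability measure.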

On to `C=C[C@H](O)C#CC#C[C@H](/C=C\CCCCCCC)OC(=O)/C=C/c1ccc(O)c(OC)c1`, for which, in data set [1], the fold change (FC) stood at 4. Further, the result in data set [2] was inactive. Also, the outcome in data set [3] and in data set [4] was Active.

Turning to `C=C[C@@H](O)C#CC#C[C@H](/C=C\CCCCCCC)OC(=O)/C=C/c1ccc(O)c(OC)c1`, in data set [1], the fold change (FC) is 4. The outcome in data set [3] and in data set [4] was Active.

With `C=CC(O)C#CC#CC(/C=C\CCCCCCC)OC(=O)/C=C/c1ccc(O)c(OC)c1` (stereo not drawn), the outcome in data set [2] was inactive. Further, the Activity entry in data set [5] is reported as “Toxic”.

With `C=C[C@H](O)C#CC#C[C@@H](/C=C\CCCCCCC)OC(=O)/C=C/c1ccc(O)c(OC)c1`, the fold change (FC) in data set [1] stood at 4. The result in data set [2] was inactive. For the same compound, the outcome in data set [3] and in data set [4] was Active.

For `C=C[C@@H](O)C#CC#C[C@@H](/C=C\CCCCCCC)OC(=O)/C=C/c1ccc(O)c(OC)c1`, in data set [1], the fold change (FC) worked out at 4. The outcome in data set [2] was inactive. The result in data set [3] and in data set [4] was Active.

On to `C=C[C@H](O)C#CC#C[C@@H](O)/C=C\CCCCCCC`, for which, in data set [2], the outcome was inactive. For the same compound, the Activity result in data set [5] is recorded as “Toxic”.

`CCC[C@@H](O)/C=C/C=C/C=C/C#CC#CCCCO` [CICUTOXIN]: in data set [2], the outcome was inactive. In data set [5], the Activity entry is listed as “Toxic”.

For `CCC[C@@H](O)CC/C=C/C=C/C#CC#CCCCO` [DIHYDROOENANTHOTOXIN], the result in data set [2] was inactive. Further, the Activity result in data set [5] is reported as “Toxic”.
